Measured values published in ChEMBL document CHEMBL4334424, “The winding road of the uvaretin class of natural products: from total synthesis to bioactive agent discovery” (Medchemcomm, 2019).
The source made the active and inactive calls. The rule behind the calls is not given here.

Assays:
HeLa = assay: Cytotoxicity against human HeLa cells assessed as reduction in cell viability incubated for 72 hrs by alamar blue assay; format: functional, cell-based
In short: (§1)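 Adherent cells were seeded at 1500 cells/well in 384-well plates and allowed 2–3 h to attach. Compounds in DMSO, diluted in media over 31.6 nM–200 μM, were tested in triplicate for 72 h continuous exposure at 37 °C, 5% CO2. Alamar Blue was added for the final 3 h and fluorescence read (ex 560/em 590 nm). IC50 was fitted from ≥3 independent experiments.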

U-937 = assay: Cytotoxicity against human U937 cells assessed as reduction in cell viability incubated for 72 hrs by alamar blue assay; format: functional, cell-based; conditions: U-937, 72 h
In short: (§2)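 Suspension cells (2200/well, 384-well) were added directly onto compound in media with no attachment period. Compounds spanned 31.6 nM–200 μM in triplicate, with 72 h exposure at 37 °C, 5% CO2. Alamar Blue was added for the last 3 h and fluorescence read (ex 560/em 590 nm). IC50 came from ≥3 independent experiments.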

A549 = assay: Cytotoxicity against human A549 cells assessed as reduction in cell viability incubated for 72 hrs by alamar blue assay; format: functional, cell-based; conditions: A549, 72 h; in short: as §1
MIA PaCa-2 [1] = assay: Cytotoxicity against human MIAPaCa2 cells assessed as reduction in cell viability incubated for 72 hrs by alamar blue assay; format: functional, cell-based; conditions: MIA PaCa-2, 72 h; in short: as §1
REH = assay: Cytotoxicity against human REH cells assessed as reduction in cell viability incubated for 72 hrs by alamar blue assay; format: functional, cell-based; in short: as §2
HCT-116 [2] = assay: Cytotoxicity against human HCT116 cells assessed as reduction in cell viability incubated for 72 hrs by alamar blue assay; format: functional, cell-based; conditions: HCT-116, 72 h; in short: as §1
MIA PaCa-2 [3] = assay: Cytotoxicity against human MIAPaCa2 cells assessed as cell viability at 2.5 uM incubated for 72 hrs in presence of 10 uM 6TP by alamar blue assay (reference value: 6.9 %); format: functional
In short: (§3)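 Combination assay in 96-well plates with 100 μL final volume and 1% DMSO. Two test-compound concentrations were crossed with five 6TP concentrations, then cells were added (4000/well adherent, 7000/well suspension). Plates ran 72 h at 37 °C, 5% CO2, with Alamar Blue viability read-out and ≥3 independent experiments. Combination index was calculated by the Chou–Talalay method.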

MIA PaCa-2 [4] = assay: Cytotoxicity against human MIAPaCa2 cells assessed as cell viability at 2.5 uM incubated for 72 hrs in presence of 25 uM 6TP by alamar blue assay (reference value: 6.4 %); format: functional; in short: as §3
MIA PaCa-2 [5] = assay: Cytotoxicity against human MIAPaCa2 cells assessed as cell viability at 2.5 uM incubated for 72 hrs in presence of 50 uM 6TP by alamar blue assay (reference value: 13.8 %); format: functional; in short: as §3
MIA PaCa-2 [6] = assay: Cytotoxicity against human MIAPaCa2 cells assessed as cell viability at 2.5 uM incubated for 72 hrs in presence of 100 uM 6TP by alamar blue assay (reference value: 30.7 %); format: functional; in short: as §3
MIA PaCa-2 [7] = assay: Cytotoxicity against human MIAPaCa2 cells assessed as cell viability at 5 uM incubated for 72 hrs in presence of 10 uM 6TP by alamar blue assay (reference value: 6.9 %); format: functional; in short: as §3
MIA PaCa-2 [8] = assay: Cytotoxicity against human MIAPaCa2 cells assessed as cell viability at 5 uM incubated for 72 hrs in presence of 25 uM 6TP by alamar blue assay (reference value: 6.4 %); format: functional; in short: as §3
MIA PaCa-2 [9] = assay: Cytotoxicity against human MIAPaCa2 cells assessed as cell viability at 5 uM incubated for 72 hrs in presence of 50 uM 6TP by alamar blue assay (reference value: 13.8 %); format: functional; in short: as §3
MIA PaCa-2 [10] = assay: Cytotoxicity against human MIAPaCa2 cells assessed as cell viability at 5 uM incubated for 72 hrs in presence of 100 uM 6TP by alamar blue assay (reference value: 30.7 %); format: functional; in short: as §3
MIA PaCa-2 [11] = assay: Cytotoxicity against human MIAPaCa2 cells assessed as combinational index at 2.5 uM incubated for 72 hrs in presence of 25 uM 6TP by alamar blue assay; format: functional; in short: as §3
MIA PaCa-2 [12] = assay: Cytotoxicity against human MIAPaCa2 cells assessed as combinational index at 2.5 uM incubated for 72 hrs in presence of 50 uM 6TP by alamar blue assay; format: functional; in short: as §3
MIA PaCa-2 [13] = assay: Cytotoxicity against human MIAPaCa2 cells assessed as combinational index at 2.5 uM incubated for 72 hrs in presence of 100 uM 6TP by alamar blue assay; format: functional; in short: as §3
MIA PaCa-2 [14] = assay: Cytotoxicity against human MIAPaCa2 cells assessed as combinational index at 2.5 uM incubated for 72 hrs in presence of 200 uM 6TP by alamar blue assay; format: functional; in short: as §3
MIA PaCa-2 [15] = assay: Cytotoxicity against human MIAPaCa2 cells assessed as combinational index at 5 uM incubated for 72 hrs in presence of 25 uM 6TP by alamar blue assay; format: functional; in short: as §3
MIA PaCa-2 [16] = assay: Cytotoxicity against human MIAPaCa2 cells assessed as combinational index at 5 uM incubated for 72 hrs in presence of 50 uM 6TP by alamar blue assay; format: functional; in short: as §3
MIA PaCa-2 [17] = assay: Cytotoxicity against human MIAPaCa2 cells assessed as combinational index at 5 uM incubated for 72 hrs in presence of 100 uM 6TP by alamar blue assay; format: functional; in short: as §3
MIA PaCa-2 [18] = assay: Cytotoxicity against human MIAPaCa2 cells assessed as combinational index at 5 uM incubated for 72 hrs in presence of 200 uM 6TP by alamar blue assay; format: functional; in short: as §3
MIA PaCa-2 [19] = assay: Cytotoxicity against human MIAPaCa2 cells assessed as cell viability at 2.5 uM incubated for 72 hrs by alamar blue assay (reference value: 0 %); format: functional; conditions: MIA PaCa-2, 72 h, read-out: Activity; in short: as §3
MIA PaCa-2 [20] = assay: Cytotoxicity against human MIAPaCa2 cells assessed as cell viability at 5 uM incubated for 72 hrs by alamar blue assay (reference value: 0 %); format: functional; conditions: MIA PaCa-2, 72 h, read-out: Activity; in short: as §3
HCT-116 [21] = assay: Cytotoxicity against human HCT116 cells assessed as reduction in cell viability incubated for 72 hrs in presence of doxorubicin by alamar blue assay; format: functional, cell-based
In short: (§4)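 Same combination format as the 6TP study, with the cytotoxic partner (doxorubicin, etoposide or paclitaxel) combined with test compound. Cells were at 4000/well (adherent) in 100 μL, 1% DMSO, for 72 h at 37 °C, 5% CO2, with Alamar Blue viability read-out. Combination index was derived by the Chou–Talalay protocol and reported as a median.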

HCT-116 [22] = assay: Cytotoxicity against human HCT116 cells assessed as reduction in cell viability incubated for 72 hrs in presence of 6TP by alamar blue assay; format: functional, cell-based; in short: as §3
HCT-116 [23] = assay: Cytotoxicity against human HCT116 cells assessed as reduction in cell viability incubated for 72 hrs in presence of etoposide by alamar blue assay; format: functional, cell-based; in short: as §4

Row | SMILES | IC50 (HeLa) | IC50 (U-937) | IC50 (A549) | IC50 (MIA PaCa-2 [1]) | IC50 (REH) | IC50 (HCT-116 [2]) | other results
1 | COCOc1cc(O)c(C(=O)/C=C/c2ccccc2)c(OCOC)c1 | 16.7 µM | > 20 µM | > 20 µM | 7.8 µM | > 20 µM | > 20 µM | Activity (MIA PaCa-2 [3]): 7%; Activity (MIA PaCa-2 [4]): 7.2%; Activity (MIA PaCa-2 [5]): 9.7%; Activity (MIA PaCa-2 [6]): 15.2%; Activity (MIA PaCa-2 [7]): 8.1%; Activity (MIA PaCa-2 [8]): 8.2%; Activity (MIA PaCa-2 [9]): 13%; Activity (MIA PaCa-2 [10]): 19.9%; CI (MIA PaCa-2 [11]): 1.21; CI (MIA PaCa-2 [12]): 2.04; CI (MIA PaCa-2 [13]): 2.18; CI (MIA PaCa-2 [14]): 2.16; CI (MIA PaCa-2 [15]): 1.13; CI (MIA PaCa-2 [16]): 1.87; CI (MIA PaCa-2 [17]): 1.42; CI (MIA PaCa-2 [18]): 1.43; viability at 2.5 µM (MIA PaCa-2 [19]): 6.1%; viability at 5 µM (MIA PaCa-2 [20]): 7.2%
2 | COc1cc(OC)c(C(C)=O)c(OC)c1 | 3.8 µM | 7.2 µM | 9.8 µM | 14.3 µM | > 20 µM | > 20 µM | –
3 | COc1cc(OC)c(C(=O)/C=C/c2ccccc2)c(O)c1Cc1ccccc1O | 3.1 µM | 6.8 µM | 5.8 µM | > 20 µM | 9.7 µM | > 20 µM | –
4 | CC(=O)c1c(O)cc(O)cc1O [2,4,6-TRIHYDROXYACETOPHENONE] | > 20 µM | > 20 µM | > 20 µM | > 20 µM | > 20 µM | > 20 µM | –
5 | COc1cc(O)c(Cc2ccccc2O)c(O)c1C(=O)CCc1ccccc1 [UVARETIN] | 3.7 µM | 3.6 µM | 2.2 µM | 2 µM | 11.3 µM | > 20 µM | Activity (HCT-116 [21]): inactive; Activity (HCT-116 [22]): inactive; Activity (HCT-116 [23]): inactive
6 | COc1cc(O)c(C(=O)/C=C/c2ccccc2)c(OC)c1 [FLAVOKAWAIN B] | > 20 µM | > 20 µM | 19.7 µM | 18.2 µM | > 20 µM | > 20 µM | –
7 | COc1cc(OC)c(C(=O)/C=C/c2ccccc2)c(OC)c1 | 5.2 µM | 6.7 µM | 4.3 µM | > 20 µM | > 20 µM | > 20 µM | –
8 | COc1cc(O)c(C(C)=O)c(OC)c1 [XANTHOXYLIN] | 18.7 µM | > 20 µM | > 20 µM | > 20 µM | > 20 µM | > 20 µM | –
